Measured values: paper PMC8426090 (ACS chemical neuroscience, 2021)
Entries after “also recorded” stand apart in the source; their conditions may differ. Counter-ions that a name gives are not always drawn.

Tests used:
D2^high = conditions: cited from earlier work
dopamine D2 receptor [1] = conditions: co-incubation with guanylylimidodiphosphate; cited from earlier work
dopamine D2 receptor [2] = biological target: dopamine D2 receptor (Rattus norvegicus, UniProt P61169); assay: in vitro autoradiography on rat brain sections; assay type: binding; conditions: transaxial and coronal/transversal sections; excess competitor
Chain of dopamine D2 receptor (Rattus norvegicus, UniProt P61169) (P61169 whole entry): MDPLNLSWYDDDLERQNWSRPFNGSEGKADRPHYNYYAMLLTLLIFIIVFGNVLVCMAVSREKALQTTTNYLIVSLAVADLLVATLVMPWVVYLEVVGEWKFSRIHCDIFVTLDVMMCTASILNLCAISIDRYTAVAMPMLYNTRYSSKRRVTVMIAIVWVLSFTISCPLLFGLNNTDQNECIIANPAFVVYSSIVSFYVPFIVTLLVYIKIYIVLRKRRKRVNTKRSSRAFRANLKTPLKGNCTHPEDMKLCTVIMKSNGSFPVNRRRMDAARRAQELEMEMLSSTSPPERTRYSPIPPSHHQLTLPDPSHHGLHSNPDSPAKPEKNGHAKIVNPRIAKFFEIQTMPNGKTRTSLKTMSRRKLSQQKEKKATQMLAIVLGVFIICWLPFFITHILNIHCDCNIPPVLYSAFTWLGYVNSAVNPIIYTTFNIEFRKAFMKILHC

[3] = human liver microsome stability assay; assay type: in vitro ADME; conditions: 1 h (60 min), 37 °C, NADPH 1 mM, pooled human liver microsomes
Procedure, shortened: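 Test compound (from a 100× stock) preincubated 5 min at 37 °C with pooled human liver microsomes in 100 mM phosphate buffer pH 7.4. NADPH (1 mM final) started the reaction, run 30 or 60 min at 37 °C and quenched with cold acetonitrile. Supernatant analysed by C18 HPLC (UV 265 nm), with remaining parent expressed relative to the 0 min sample. Dextromethorphan was the positive control; negative controls were heat-inactivated microsomes and no NADPH. Triplicate.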

[4] = test system: other receptors of the D2 receptor family; other receptors found in the brain; conditions: cited from earlier work
[5] = biodistribution of [3H]MCL-536 in peripheral organs; assay type: in vivo, Sprague–Dawley rats
[6] = biodistribution of [3H]MCL-536 in the rat brain; assay type: in vivo, Sprague–Dawley rats; conditions: for uptake in striatum, % injected dose per gram wet tissue: 15 min after tail vein injection

For `C[C@H](N)Cc1ccccc1` [Amphetamine, d-amphetamine sulfate], the “increase in D2high, measured in the striatum in vivo” value (D2^high; in vivo) is listed as about 2.36 fold and the “elevation of D2high in vitro in the same tissue” value (D2^high; striatum, in vitro) is listed as 2.44 fold.

In the case of `Nc1nc2c(ncn2[C@@H]2O[C@H](COP(=O)(O)OP(=O)(O)NP(=O)(O)O)[C@@H](O)[C@H]2O)c(=O)[nH]1` [Gpp(NH)p, guanylylimidodiphosphate], the “binding of [3H]MCL-536 to D2high on co-incubation” value (dopamine D2 receptor [1]) is given as “abolished binding to D2^high” and the “effect on binding of [3H]MCL-536 on brain sections (summary statements)” value (from here on “effect on binding”) (dopamine D2 receptor [2]) is given as “abolished binding”.

For `[3H]C(C)C([3H])N1CCc2cc(OCCCF)cc3c2[C@H]1Cc1cccc(O)c1-3` (stereo partly shown) [MCL-536], the “compound remaining intact after incubation with human liver microsomes” value [3] is listed as “about 75%”, the “affinity for other receptors found in the brain / other receptors tested” value [4] is listed as “little to no affinity” and the “affinity for other receptors of the D2 receptor family” value [4] is listed as “but not for the other receptors of the D2 subfamily; also recorded: but not to other receptors of the D2 receptor family”.

With `CCCN1CCc2cccc3c2[C@H]1Cc1ccc(O)c(O)c1-3` [NPA, (R)-(−)-N-n-propylnorapomorphine] the “effect on binding” value (dopamine D2 receptor [2]) was “abolished”.

In the case of `[3H]C(C)C([3H])N1CCc2cc(OCCCF)cc3c2[C@H]1Cc1cccc(O)c1-3` (stereo partly shown) [[^3H]MCL-536], the “time of maximum %ID/g in peripheral tissues” value ([5]; all peripheral tissues) is reported as 15 min, the “reduction of levels in fatty tissue” value ([5]; at 60 min) is reported as “about 2/3” and the “decline of %ID/g in the kidneys” value ([5]; by 60 min, both sexes) is reported as “about 60%”. The “brain uptake values 4 h after injection” value ([6]; 4 h after injection) was “almost baseline”, the “uptake in striatum, % injected dose per gram wet tissue” value ([6]; female rats) was 0.42 %ID/g and the “course of %ID/g in the striatum” value ([6]; females, 60 min postinjection) was “stable”. For the same compound, the “baseline binding in cerebellum” value ([6]; male and female rats) was at most 0.1 %ID/g, the “uptake in striatum, % injected dose per gram wet tissue” value ([6]; male rats) was 0.28 %ID/g and the “decline of %ID/g in the striatum” value ([6]; males, 60 min postinjection) was “about 25%”.

With `CCN1CCC[C@H]1CNC(=O)c1c(O)c(Cl)cc(Cl)c1OC` [raclopride] the “effect on binding” value (dopamine D2 receptor [2]) was “completely abolished”.

For `CCN1CCCC1CNC(=O)c1cc(S(N)(=O)=O)ccc1OC` (stereo not shown) [sulpiride], the “effect on binding” value (dopamine D2 receptor [2]) was “completely abolished”.
